Assay [1] can be described thus: Inhibition of Proteus vulgaris CCM 1956 urease by berthelot colorimetric assay. In outline: (§1)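 Urease partially purified from the cells of each strain, which were grown aerobically at 37 °C in yeast extract/urea/1 mM NiCl2 medium at pH 9.0. Purification used anion exchange followed by phenyl-Sepharose. Enzyme incubated at 30 °C in 3 mM phosphate pH 7.0 with increasing inhibitor concentrations and urea 10–100 mM. Activity read by modified Berthelot colorimetry. IC50 and Ki were derived by equation fitting.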

Assay [2] is described as follows: Inhibition of Bacillus pasteurii CCM 2056 urease by berthelot colorimetric assay. Also noted: species or system Sporosarcina pasteurii. In outline: as §1
Assay [3] is described as follows: Inhibition of Klebsiella aerogenes urease.

Each structure is given as a SMILES string.

Regarding `O=C(CNC(=O)OCc1ccccc1)NCP(=O)(O)CO`, in assay [1], 3.6 µM corresponded to half-maximal inhibition (IC50) and the inhibition constant (Ki) was found to be 1.96 µM. In assay [2], this compound came in with an IC50 of 5 µM and a Ki of 1.35 µM.
As to `O=C(NCP(=O)(O)CO)c1ccccc1` [BENZOYLAMINOMETHYL(HYDROXYMETHYL)PHOSPHINIC ACID], in assay [1], the IC50 was 28 µM and affinity was put at a Ki of 9.2 µM. Besides, in assay [2], the concentration for half-maximal inhibition (IC50) was 69 µM and the inhibitory constant (Ki) worked out at 31.9 µM.
In assay [1], `O=C(NCP(=O)(O)CO)OCc1ccccc1` gave an IC50 of 377 µM and an inhibitory constant (Ki) of 41.9 µM. In assay [2], this compound displayed an IC50 of 889 µM and a Ki of 376 µM.
As for `CNCP(=O)(O)CO` [HYDROXYMETHYL((METHYLAMINO)METHYL)PHOSPHINIC ACID], the IC50 was 0.96 µM in assay [1] and 1.59 µM in assay [2]. For the same compound, the Ki in assay [1] is 0.36 µM; in assay [2] it was 0.43 µM.
In assay [1], `NCC(=O)NCP(=O)(O)CO` displayed a concentration for half-maximal inhibition (IC50) of 14.9 µM and a Ki of 7.3 µM. In addition, in assay [2], the midpoint of inhibition, the IC50, lay at 85 µM and the inhibition constant Ki worked out at 30.5 µM.
`CP(=O)(O)CNC(=O)CN`: in assay [1], the inhibitory constant (Ki) came to 30 µM.
In assay [1], `CN(C)CC(=O)NCP(=O)(O)CO` gave an IC50 of 0.86 µM and an inhibitory constant (Ki) of 0.43 µM. In assay [2], this compound registered a half-inhibitory concentration (IC50) of 2.15 µM and a Ki of 1.15 µM.
As to `NCP(=O)(O)CO` [AMINOMETHYL(HYDROXYMETHYL)PHOSPHINIC ACID], the half-inhibitory concentration (IC50) in assay [1] was 47.7 µM; in assay [2], 423 µM. Moreover, the inhibition constant Ki was determined as 27.5 µM in assay [1] and 95 µM in assay [2].
With `CNCP(C)(=O)O` [METHYL((METHYLAMINO)METHYL)PHOSPHINIC ACID], the inhibition constant Ki in assay [1] was 27 µM. In other words, the double-digit micromolar range.
Consider `CNCC(=O)NCP(=O)(O)CO`, for which, in assay [1], the IC50 was 20.6 µM and the Ki came out at 16.2 µM. Besides, in assay [2], the IC50 turned out to be 25.4 µM and the Ki was determined as 10.6 µM.
Turning to `CC(=O)NO` [ACETOHYDROXAMIC ACID], in assay [3], the affinity, expressed as Ki, was 2.6 µM.
In assay [1], `O=C(NCP(O)(=S)CO)OCc1ccccc1` (stereo not drawn) showed an IC50 of 976 µM and a Ki of 143 µM. In assay [2], this compound displayed a half-maximal inhibitory concentration (IC50) of 1420 µM and an inhibition constant (Ki) of 428 µM.
Consider `CN(C)CP(=O)(O)CO` [(DIMETHYLAMINO)METHYL(HYDROXYMETHYL)PHOSPHINIC ACID], for which, in assay [1], the 50% inhibitory concentration (IC50) was 17.2 µM and affinity was put at a Ki of 3.1 µM. In assay [2], this compound came in with a half-inhibitory concentration (IC50) of 67.6 µM and an inhibitory constant (Ki) of 5 µM.

(Values after ChEMBL document CHEMBL1212918, “Computer-aided optimization of phosphinic inhibitors of bacterial ureases” (J Med Chem, 2010).)
